An excerpt weighted towards active compounds, which were near 1.9% of everything screened.
NPY1 pot ag = NPY-Y1 receptor potentiators or agonists, primary screen, cell-based | hit rate 0.37% among 220,000 | Neuropeptide Y receptor type 1 (Homo sapiens), P25929 | AID 1304, 2008 | activation, % at 3.6 µM | NPY-Y1 expressing cells, potentiator/agonist activation; in the data active = activation above about 33%, passing the limit was not always enough;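 note: cells stimulated with NPY at EC10 then isoproterenol at EC100; 0% = low agonist plus stimulus and 100% = saturating agonist plus stimulus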
Target sequence (P25929 whole entry, looked up): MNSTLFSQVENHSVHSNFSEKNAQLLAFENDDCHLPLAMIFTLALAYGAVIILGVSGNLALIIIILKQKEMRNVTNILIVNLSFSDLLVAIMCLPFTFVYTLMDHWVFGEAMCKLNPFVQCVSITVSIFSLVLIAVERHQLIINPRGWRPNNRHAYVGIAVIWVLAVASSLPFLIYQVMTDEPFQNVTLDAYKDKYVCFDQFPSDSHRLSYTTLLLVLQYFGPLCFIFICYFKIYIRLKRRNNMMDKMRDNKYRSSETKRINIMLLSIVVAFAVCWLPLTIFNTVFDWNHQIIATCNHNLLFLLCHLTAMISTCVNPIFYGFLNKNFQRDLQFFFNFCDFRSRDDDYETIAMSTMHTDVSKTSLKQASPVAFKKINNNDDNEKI
NPY Y1 blocker = NPY-Y1 receptor antagonists, primary screen, cell-based. hit rate 1% among 200,000. HEK293-CNG Y1 cells, membrane potential fluorescence; NPY at EC95, then isoproterenol. inhibition, % at 3.6 µM. Neuropeptide Y receptor type 1 (Homo sapiens), P25929;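 active = inhibition above the campaign mean inhibition of all tested compounds plus 3 SD, cut at about 20% in these data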;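 note: 0% = DMSO wells given NPY plus isoproterenol and 100% = isoproterenol alone without NPY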
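Material: HEK293 Y1/CNG channel cell line | Also added: NPY (25 nM), isoproterenol (1 µM), Ro 20-1724 (25 µM) | Compound: One concentration, 3.6 µM, in 0.4% DMSO | Schedule: 3 h dye uptake, 1 h room-temperature compound, 45 min post-isoproterenol | Signal: Membrane-potential fluorescent dye readout | Read-out: % inhibition of NPY effect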
NPY-Y2 antag = NPY-Y2 receptor antagonists, primary screen, cell-based | inhibition, % at 2.7 µM | hit rate 0.99% among 140,000 | NPY-Y2 expressing cells, antagonist mode | Neuropeptide Y receptor type 2 (Homo sapiens), P49146; in the data active = inhibition above about 17%;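 note: 0% = vehicle with agonist challenge and 100% = reference antagonist with challenge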
NPY-Y2 PAM-ag = NPY-Y2 potentiators or agonists, primary screen, cell-based; Neuropeptide Y receptor type 2 (Homo sapiens), P49146; cells expressing NPY-Y2, potentiator/agonist read-out; activation, % at 3.6 µM; hit rate 0.45% among 220,000; AID 1359, 2008; in the data active = activation above about 27%;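 note: cells stimulated with NPY near EC25 plus isoproterenol at EC100; 0% = vehicle plus submaximal agonist and 100% = vehicle plus saturating agonist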
Active calls of the source: *; . = no result shown.

SMILES	NPY1 pot ag	NPY Y1 blocker	NPY-Y2 antag	NPY-Y2 PAM-ag
CCCCC(c1nnnn1C1CCCC1)N1CCN(C2CCCC2)CC1 (stereo not given)	-20	31*	46*	-27
O=C(Cc1ccccc1)Nc1ccccc1C(=O)N1CCCCCC1	-3	4	.	-7
C1CCN(c2nc(N3CCCCC3)nc(N3CCNCC3)n2)CC1	103*	-26	6	96*
CCCOc1ccc2ccccc2c1/C=N/n1c(C)nnc1-n1nc(C)cc1C	-17	29*	26*	0
CCOC(=O)C1CCCN(CC(O)COc2ccccc2C(C)=O)C1 (stereo not given)	62*	-7	2	37*
Cc1c(NC(=O)c2cccs2)cccc1-c1nc2ccccc2s1	46*	-3	6	27*
O=C(CSc1ccc(-c2ccccn2)nn1)N1CCCC1	4	6	.	16
CCOC(=O)c1c(C)nc2sccn12	10	-5	-1	3
COCCCNCCCCOc1ccc(C)cc1[N+](=O)[O-]	-17	4	2	-5
CC1C(c2ccccc2)N(C)C(c2ccccc2)C(C)C1(O)C#Cc1ccccc1 (stereo not given)	-34	14	18*	-12
NC(=O)C(=CNc1nc(-c2ccc(Cl)c(Cl)c2)cs1)C(N)=O	21	.	.	15
CCC(C)(C(=O)NC1CCCCC1)N(C(=O)Cc1cccs1)c1ccccc1 (stereo not given)	-37	34*	17*	-8
CC(=O)Nc1cc(NC(C)=O)c(N=Nc2ccccc2)cc1C	4	.	.	-24
CC1(C)Cc2cccc(OCC(O)CN3CCN(c4ccccn4)CC3)c2O1 (stereo not given)	104*	-15	1	91*
CCN1/C(=C/C=C/c2oc3ccc(-c4ccccc4)cc3[n+]2CC)Oc2ccc(-c3ccccc3)cc21	-31	22*	.	3
Cc1ccccc1-n1nc(CSc2nc3ccccc3[nH]2)c(-c2ccccc2)c1N	-2	12	8	11
O=C(NC1CCCC1)C(c1cccs1)N(CC1CCCO1)C(=O)Cc1cccs1 (stereo not given)	-14	26*	18*	-14
CCCOc1ccccc1Cn1c(=O)oc2ccc(C)cc21	-42	20*	21*	-29
C=CCN1C(=Nc2cccnc2)SCC1(O)c1ccc(C)cc1 (stereo not given)	-5	20	21*	31
CCOc1ccc(-n2c(SCc3ccc(C#N)cc3)nnc2-c2cccnc2)cc1	-17	45*	26*	-11
CCC(C(=O)Nc1cccc(C(F)(F)F)c1)c1ccccc1 (stereo not given)	-7	20*	7	-14
CC(C)Cn1c(N)c(C=O)c(=O)[nH]c1=O	1	-5	.	10
CCOc1ccc(NC2OC(CO)C(O)C(O)C2O)c([N+](=O)[O-])c1 (stereo not given)	-13	0	.	15
Cc1cc2c(OCC(O)CNC3CCCCC3)cccc2[nH]1 (stereo not given)	110*	-11	.	103*
O=C(OCC(=O)N1CCCC1)c1c2c(nc3ccccc13)CCCCC2	3	0	.	-6
SMILES	NPY1 pot ag	NPY Y1 blocker	NPY-Y2 antag	NPY-Y2 PAM-ag
OC12CCCCC1C(c1ccc3c(c1)OCO3)N(Cc1ccc(F)cc1)CC2 (stereo not given)	2	15	10	8
c1ccc2c(c1)nnn2-c1ncnc2sc3c(c12)CCCC3	-18	8	6	-23
O=C(NC1CCCC1)C(c1cccnc1)N(CCc1ccccc1)C(=O)c1ccco1 (stereo not given)	0	1	.	-4
Cc1csc2nc(CSc3nc4ccccc4o3)c(Br)n12	-17	23*	11	-20
Cc1ccccc1/C=c1\s/c(=C\C(=O)C(C)(C)C)[nH]c1=O	-7	22*	24*	-21
CCOC(=O)C1CCN(C(=O)N(CC)CC)CC1	-3	-4	.	-6
CCCCCNC(=O)c1c[nH]c2ccc(S(=O)(=O)N3CCC4(CC3)OCCO4)cc2c1=O	-4	2	-2	-1
c1nc(N2CCN(Cc3ccc4c(c3)OCO4)CC2)c2[nH]cnc2n1	57*	4	5	101*
CCC(Oc1nc2ccccc2nc1-c1ccccc1NC(C)=O)C(=O)c1ccccc1 (stereo not given)	-24	33*	20*	-8
COc1ccc(C(=O)/C(=C/N(C)C)S(=O)(=O)c2ccccc2)cc1	3	0	.	3
Cc1cccc2cc(C#N)c(SCC(=O)Nc3ccccc3N3CCOCC3)nc12	-9	-1	0	11
Cc1c(NC(=O)c2cc(-n3cnnc3)ccc2Cl)cccc1-c1nc2ccccc2s1	4	-3	-1	14
N#Cc1ccc(CSc2nnc(Cc3cccs3)n2Cc2ccco2)cc1	-34	23*	17	-23
O=[N+]([O-])c1ccc(-c2nc(-c3cccs3)c(-c3cccs3)[nH]2)cc1	44*	-17	-6	45*
COc1ccccc1NC(=O)CSc1nc(N)cc(N)n1	-3	2	0	19
CC1(C)CC(NC(=O)c2sc3cc(Cl)ccc3c2Cl)CC(C)(C)N1	10	0	.	8
Clc1cccc(Nc2nc(-c3cccnc3)cs2)c1	47*	-13	.	30*
CC(NCCC(Cc1ccccc1)c1ccco1)c1ccccc1 (stereo not given)	27	.	.	-16
CCCc1nc2ccccc2c(C(=O)OC(C)C(=O)NCc2ccc3c(c2)OCO3)c1CC (stereo not given)	-26	25*	19*	-2
Oc1ccccc1OCc1nc2ccccc2s1	-20	1	2	-3
Cc1cc(Oc2ccc(C)c(Cl)c2)nc(SCC(=O)c2ccccc2)n1	-74	34*	35*	-23
Cc1ccc2[nH]c(=O)c(-c3nc4cc(C)ccn4c3NCc3ccco3)cc2c1	31	-2	7	33*
COc1ccc(Cc2nnc(NC(=O)CSc3ccc(C)cc3)s2)cc1OC	-10	22*	9	-20
Fc1ccccc1Oc1nc(-c2ccncc2)nc2ccccc12	-23	.	.	-1
Nc1nc(CN2CCN(c3cccc(Cl)c3)CC2)nc(N2CCCc3ccccc32)n1	-59	13	16	-37
c1ccc(Oc2cc(-c3ccccc3)nc(-c3ccccc3)n2)cc1	3	-5	3	-2
COc1ccc(-c2noc(C(=O)NCc3ccccc3Cl)n2)cc1OC	-10	25*	.	-6
O=C(C1CCN(CCCc2ccccc2)CC1)N(CCc1ccccc1)Cc1ccccc1	-52	27*	36*	22
Cc1ccc(NC(=O)COc2ccccc2CNC(C)(C)CC(C)(C)C)cc1	-18	30*	25*	-36

High-throughput results as filed in PubChem BioAssay.
